{"source": "paper PMC3625046", "about": "(Bioorganic & medicinal chemistry letters, 2013)", "key": {"[1]": {"tested_on": "human foreskin fibroblasts", "test": "Toxicity to human foreskin fibroblasts", "assay_type": "cell-based"}, "[2]": {"tested_on": "P. falciparum strain TM91C235 (WRAIR, Thailand; chloroquine resistant)", "test": "SYBR Green assay, P. falciparum strain C235", "assay_type": "cell-based, Plasmodium falciparum"}, "[3]": {"tested_on": "P. falciparum strain D6 (CDC/Sierra Leone)", "test": "SYBR Green assay, P. falciparum strain D6", "assay_type": "cell-based, Plasmodium falciparum", "conditions": "chloroquine sensitive D6 strain"}, "[4]": {"tested_on": "T. gondii (Pru strain expressing firefly luciferase)", "test": "T. gondii murine infection model", "assay_type": "in vivo, mice", "procedure,_shortened": "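Mice infected intraperitoneally with 2x10⁴ Pru-strain T. gondii tachyzoites expressing firefly luciferase. Animals imaged daily by bioluminescence after intraperitoneal luciferin (3mg). Parasite burden in treated mice compared with a DMSO control group on day 6 post-infection. Three separate replicate experiments, analysed singly and pooled; ANOVA with group and run as factors.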"}, "[5]": {"tested_on": "Toxoplasma gondii", "conditions": "read-out: IC50, growth of T. gondii parasites; cited from earlier work"}, "[6]": {"biological_target": "T1, Toxoplasma gondii enoyl reductase (TgENR) (Toxoplasma gondii, UniProt Q6UCJ9)", "T1 sequence (Q6UCJ9 28-417)": "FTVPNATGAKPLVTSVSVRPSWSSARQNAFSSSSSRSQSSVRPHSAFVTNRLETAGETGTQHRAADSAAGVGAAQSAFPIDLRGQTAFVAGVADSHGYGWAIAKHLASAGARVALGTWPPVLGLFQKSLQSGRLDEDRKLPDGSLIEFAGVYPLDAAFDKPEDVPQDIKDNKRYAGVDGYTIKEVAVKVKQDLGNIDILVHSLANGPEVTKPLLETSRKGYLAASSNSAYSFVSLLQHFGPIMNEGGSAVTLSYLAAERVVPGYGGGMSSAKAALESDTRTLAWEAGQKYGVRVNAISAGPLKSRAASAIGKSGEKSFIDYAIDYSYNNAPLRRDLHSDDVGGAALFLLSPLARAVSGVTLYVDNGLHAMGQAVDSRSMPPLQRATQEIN", "test": "TgENR enzyme assay", "assay_type": "biochemical", "conditions": "read-out: Inhibition (%) at 1 µM"}}}
{"smiles": "Oc1cc(Cl)ccc1Oc1ccc2ccccc2c1", "note": "[Compound 2]", "values": [{"measurement": "Toxicity", "setting": "[1]", "value": ">10", "unit": "µM"}]}
{"smiles": "Oc1cc(Cl)ccc1Oc1ccc(C(F)(F)F)cc1Cl", "note": "[Compound 3]", "values": [{"measurement": "Toxicity", "setting": "[1]", "value": ">10", "unit": "µM"}]}
{"smiles": "CN1CCN(c2ccc(Oc3ccc(Cl)cc3O)cc2)CC1", "note": "[Compound 5a]", "values": [{"measurement": "Toxicity", "setting": "[1]", "value": ">10", "unit": "µM"}]}
{"smiles": "Oc1cc(Cl)ccc1Oc1ccc(N2CCOCC2)cc1", "note": "[Compound 5b]", "values": [{"measurement": "Toxicity", "setting": "[1]", "value": ">10", "unit": "µM"}]}
{"smiles": "CC(=O)N1CCN(c2ccc(Oc3ccc(Cl)cc3O)cc2)CC1", "note": "[Compound 5c]", "values": [{"measurement": "activity against P. falciparum C235", "setting": "[2]", "value": "inactive"}, {"measurement": "activity against P. falciparum D6", "setting": "[3]", "value": "inactive"}, {"measurement": "Toxicity", "setting": "[1]", "value": ">10", "unit": "µM"}, {"measurement": "efficacy at lower dose", "setting": "[4]; 50mg/kg", "value": "not effective"}, {"measurement": "toxicity in infected mice", "setting": "[4]; 75mg/kg, by the seventh day after infection", "value": "toxic"}, {"measurement": "solubility of higher dose", "setting": "[4]; 100mg/kg", "value": "not completely soluble"}]}
{"smiles": "CN1CCN(Cc2ccc(Oc3ccc(Cl)cc3O)cc2)CC1", "note": "[Compound 5d]", "values": [{"measurement": "Toxicity", "setting": "[1]", "value": ">10", "unit": "µM"}]}
{"smiles": "O=S(=O)(c1ccc(Oc2ccc(Cl)cc2O)cc1)N1CCCC1", "note": "[Compound 7a]", "values": [{"measurement": "Toxicity", "setting": "[1]", "value": ">10", "unit": "µM"}]}
{"smiles": "O=S(=O)(c1ccc(Oc2ccc(Cl)cc2O)cc1)N1CCCCC1", "note": "[Compound 7b]", "values": [{"measurement": "Toxicity", "setting": "[1]", "value": ">10", "unit": "µM"}]}
{"smiles": "Cn1cc(C(=O)Nc2ccc(Cl)cc2O)c(C(F)(F)F)n1", "note": "[Compound 10]", "values": [{"measurement": "Toxicity", "setting": "[1]", "value": ">10", "unit": "µM"}]}
{"smiles": "CNC(=O)c1ccc(Oc2ccc(Cl)cc2O)o1", "note": "[Compound 14a]", "values": [{"measurement": "Toxicity", "setting": "[1]", "value": ">10", "unit": "µM"}]}
{"smiles": "Cc1cc(NC(=O)c2ccc(Oc3ccc(Cl)cc3O)o2)no1", "note": "[Compound 14b]", "values": [{"measurement": "Toxicity", "setting": "[1]", "value": ">10", "unit": "µM"}]}
{"smiles": "CC(=O)N1CCN(C(=O)c2ccc(Oc3ccc(Cl)cc3O)o2)CC1", "note": "[Compound 14c]", "values": [{"measurement": "Toxicity", "setting": "[1]", "value": ">10", "unit": "µM"}]}
{"smiles": "O=C(O)c1ccc(Oc2ccc(Cl)cc2O)s1", "note": "[Compound 16]", "values": [{"measurement": "Toxicity", "setting": "[1]", "value": ">10", "unit": "µM"}]}
{"smiles": "CC(C)(C)OC(=O)N1CCN(C(=O)c2ccc(Oc3ccc(Cl)cc3O)s2)CC1", "note": "[Compound 17b]", "values": [{"measurement": "Toxicity", "setting": "[1]", "value": ">10", "unit": "µM"}]}
{"smiles": "O=C(c1ccc(Oc2ccc(Cl)cc2O)s1)N1CCNCC1", "note": "[Compound 17c]", "values": [{"measurement": "Toxicity", "setting": "[1]", "value": ">10", "unit": "µM"}]}
{"smiles": "CC(=O)N1CCN(Cc2ccc(Oc3ccc(Cl)cc3O)s2)CC1", "note": "[Compound 18]", "values": [{"measurement": "Toxicity", "setting": "[1]", "value": ">10", "unit": "µM"}]}
{"smiles": "Oc1cc(Cl)ccc1Oc1ccc2ncccc2c1", "note": "[Compound 19]", "values": [{"measurement": "Toxicity", "setting": "[1]", "value": ">10", "unit": "µM"}]}
{"smiles": "Oc1cc(Cl)ccc1Oc1ccc(Cl)cc1Cl", "note": "[Triclosan]", "values": [{"measurement": "IC50", "setting": "[5]", "value": "~0.2", "unit": "µM"}, {"measurement": "Toxicity", "setting": "[1]", "value": ">10", "unit": "µM"}, {"measurement": "inhibition at 1 µM", "setting": "[6]", "value": 98, "unit": "%"}]}
